# From PubChem
# IDH1 R132H inh – inhibitors of IDH1 R132H reductase, primary screen, biochemical, plate reader, single point | 70,000 compounds, 0.18% hits | Isocitrate dehydrogenase [NADP] cytoplasmic (Homo sapiens), O75874 | inhibition, % at 10 µM | diaphorase/resazurin fluorescence, 60 min; in the data active means inhibition above about 34%; inconclusive means no clear call, values can overlap the other calls; inactive means below about 11%;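 further: 0% = DMSO and 100% = no enzyme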
# T cruzi growth-1 – T. cruzi intracellular proliferation inhibitors, primary screen, cell-based, beta-gal Tulahuen parasites, NIH3T3 host, luminescence. inhibition, % at 8.34 µM. 77,000 compounds, 5.9% hits. T. cruzi beta-gal in NIH3T3, GalScreen luminescence, 90 h;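 active means mean inhibition above about 93%, with at least 55% of replicates each passing it, limit read from the data, passing the limit was not always enough; inconclusive means only one of those two conditions holds; inactive means neither condition holds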
# GASC1 inh – inhibitors of GASC-1 (KDM4C) histone demethylase, primary screen, biochemical, single concentration HTS; Lysine-specific demethylase 4C (Homo sapiens), Q9H3R0; GST-KDM4C 2-372, H3K9me3 peptide, LANCE TR-FRET; inhibition, % at 12.5 µM; 96,000 compounds, 0.15% hits;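 active means mean replicate inhibition above about 25%, with at least 55% of replicates also reaching it, limit read from the data, passing the limit was not always enough; inconclusive means only one of those two conditions met; inactive means neither condition met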
# Target sequence (Q9H3R0 2-372 limits assumed): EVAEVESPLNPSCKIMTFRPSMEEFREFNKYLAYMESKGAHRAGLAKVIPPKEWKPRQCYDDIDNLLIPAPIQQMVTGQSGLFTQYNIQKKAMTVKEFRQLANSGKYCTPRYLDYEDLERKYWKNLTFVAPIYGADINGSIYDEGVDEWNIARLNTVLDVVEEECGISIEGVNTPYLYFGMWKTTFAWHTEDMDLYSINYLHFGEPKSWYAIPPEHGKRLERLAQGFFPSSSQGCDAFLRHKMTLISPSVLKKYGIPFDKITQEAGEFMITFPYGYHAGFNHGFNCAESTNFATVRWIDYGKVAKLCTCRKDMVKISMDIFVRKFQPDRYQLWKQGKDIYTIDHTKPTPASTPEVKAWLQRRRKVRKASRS
#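 Compound: one test concentration per compound; Material: GST-GASC-1 enzyme fragment 2-372; Amount: GASC-1 enzyme at 10 nM final in reaction; Also added: H3K9me3 peptide substrate, Fe(II), 2-oxoglutarate; Technique: LANCE TR-FRET; Times: 30 min demethylation and 1 h detection at room temperature.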
# T cruzi growth-2 – T. cruzi intracellular proliferation inhibitors, confirmation, cell-based, NIH3T3 host, beta-gal parasite, luminescence, cherry-pick | shares compounds with T cruzi growth-1 | T. cruzi beta-gal in NIH3T3, GalScreen luminescence, 90 h | inhibition, % at 8.35 µM | 5,600 compounds, 72% hits | AID 651739, 2012;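 active means mean replicate inhibition above about 95% and at least 55% of replicates individually reaching it, limit read from the data; inconclusive means only one of the two criteria is met; inactive means neither criterion is met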
# T cruzi growth-3 – inhibitors of intracellular T. cruzi replication, confirmation, NIH3T3 host cells, beta-gal parasites, cherry-pick, set 2; shares compounds with T cruzi growth-1; T. cruzi beta-gal in NIH3T3, GalScreen luminescence, 90 h; inhibition, % at 2.09 µM; 5,600 compounds, 21% hits; AID 651740, 2012;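 active means mean inhibition above about 95%, with at least 55% of replicates also reaching it, limit read from the data; inconclusive means meets just one of the two conditions; inactive means meets neither condition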;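 further: plate controls were neutral control median for no effect and positive control median for full effect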
# 3T3 cytotox – cytotoxicity in mouse NIH/3T3 fibroblasts, confirmation, cytotoxicity control for T. cruzi proliferation inhibitor project, cell-based, cherry-pick, single point. 5,600 compounds, 14% hits. NIH/3T3 viability, CellTiter-Glo ATP luminescence, 90 h. cytotoxicity (signal decrease), % at 8.35 µM. shares compounds with T cruzi growth-1;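 active means mean signal decrease across replicates above about 35% based on untreated-well scatter, with enough replicates individually passing, limit read from the data; inconclusive means no rule stated though some were filed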;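 further: 0% = median of neutral control wells and 100% = median of positive control wells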
# 3T3 cytotox 2 – NIH/3T3 fibroblast cytotoxicity, confirmation, cytotoxicity control, cell-based, cherry-pick, single point, set 2 | 5,600 compounds, 56% hits | shares compounds with T cruzi growth-1 | inhibition, % at 24.9 µM | AID 651744, 2012 | NIH/3T3 viability, CellTiter-Glo ATP luminescence, 90 h;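 active means mean loss of cell viability signal at or above a set limit, and enough replicates individually reaching it; inconclusive means meets only the mean limit or only the replicate share; inactive means meets neither condition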;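 further: 0% = median of neutral control wells and 100% = median of positive control wells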
# * hit, by the source's call; ? = inconclusive; nt = no result given; ! = not active in a repeat. Many of the other results were omitted from the sample, so hits are more common in it than they were.
SMILES,IDH1 R132H inh,T cruzi growth-1,GASC1 inh,T cruzi growth-2,T cruzi growth-3,3T3 cytotox,3T3 cytotox 2
O=C(c1ccccn1)N1CC[C@@H]2[C@@H](CO)Nc3ccc(-c4ccccc4)cc3[C@@H]21,nt,104.9*,0.4,101.2*,86.1,-18.1,-14.1
O=C(c1cccc(F)c1)N1CCCCN2[C@@H](CO)[C@@H](c3ccc(-c4ccc(F)cc4)cc3)[C@@H]2C1,nt,67.3,nt,nt,nt,nt,nt
C[C@@H]1CN([C@H](C)CO)S(=O)(=O)c2ccc(C#CC3CC3)cc2O[C@@H]1CN(C)C(=O)C1CCC1,nt,57.2,-1.2,nt,nt,nt,nt
CCN(CC)CCNc1ncnc2scc(-c3ccc(F)cc3)c12,-1.1,nt,nt,nt,nt,nt,nt
CCC(=O)N1CCCCN2[C@H](CO)[C@@H](c3ccc(/C=C/c4ccccc4)cc3)[C@H]2C1,nt,91.2,-2.2,nt,nt,nt,nt
Cc1nn(CC(O)COc2ccc(C(=O)c3ccccc3)cc2)c(C)c1Br (stereo unspecified),2.8,nt,nt,nt,nt,nt,nt
CS(=O)(=O)Nc1ccc(C(=O)CC2(O)C(=O)Nc3ccc(Br)cc32)cc1 (stereo unspecified),-0.2,nt,nt,nt,nt,nt,nt
C[C@H](CO)N1C[C@H](C)[C@@H](CN(C)Cc2ccc(C(F)(F)F)cc2)Oc2ccc(NC(=O)Cc3cn(C)c4ccccc34)cc2C1=O,nt,118.2*,9.3,106.7*,12.7,6.0,14.0
O=C(C[C@@H]1CC[C@H]2[C@@H](COC[C@H](O)CN2C(=O)Nc2ccc(Cl)c(Cl)c2)O1)NCc1ccncc1,nt,128.5*,-1.8,97.8*,2.2,17.9,38.6*
CC(C)C1C(=O)NN(c2ccccc2)C1=S (stereo unspecified),0.8,nt,nt,nt,nt,nt,nt
C[C@@H]1CCCCO[C@H](CN(C)Cc2ccc(C(F)(F)F)cc2)[C@H](C)CN([C@H](C)CO)C(=O)c2cc(NC(=O)Nc3ccc(C(F)(F)F)cc3)ccc2O1,nt,80.2,7.2,nt,nt,nt,nt
O=C(NCC[C@@H]1CC[C@@H](NS(=O)(=O)c2cccc(Cl)c2)[C@@H](CO)O1)c1cnccn1,0.2,-31.2,-0.1,nt,nt,nt,nt
C[C@@H]1CN([C@@H](C)CO)C(=O)c2cc(C#CCc3ccccc3)cnc2O[C@@H]1CN(C)Cc1ccc(C(=O)O)cc1,0.6,nt,-2.4,nt,nt,nt,nt
COc1ccccc1CNC(=O)C[C@H]1C[C@@H]2c3cc(NC(=O)NC4CCCC4)ccc3O[C@@H]2[C@@H](CO)O1,0.3,109.0*,1.1,28.9,22.7,-1.5,-1.6
Cc1noc(C)c1S(=O)(=O)Nc1ccc2c(c1)CC(=O)N([C@@H](C)CO)C[C@@H](C)[C@H](CN(C)Cc1ccc(Oc3ccccc3)cc1)O2,0.2,?,2.4,108.8*,88.6,-25.3,103.8*
C[C@@H]1CN([C@H](C)CO)C(=O)c2cc(NC(=O)Nc3ccc(C(F)(F)F)cc3)ccc2O[C@@H](C)CCCCO[C@@H]1CN(C)Cc1ccc2c(c1)OCO2,nt,?,1.4,93.5,120.0*,?,102.4*
O=C1CC(CSc2nnnn2-c2ccccc2)=NN1,-0.2,nt,nt,nt,nt,nt,nt
COc1ccc(S(=O)(=O)Nc2ccc3c(c2)C(=O)N([C@H](C)CO)C[C@H](C)[C@@H](CN(C)S(=O)(=O)c2ccc(C)cc2)OCCCC[C@@H](C)O3)cc1,-1.6,nt,-0.4,nt,nt,nt,nt
COc1ccc(N(C(C)C(=O)Nc2ccc(Cl)cc2C)S(C)(=O)=O)cc1 (stereo unspecified),0.6,nt,nt,nt,nt,nt,nt
COC(=O)c1ccn(COc2ccccc2Cl)n1,0.0,nt,nt,nt,nt,nt,nt
